The text below walks through data of ChEMBL document CHEMBL1149561, “Synthesis of benzothiazole semicarbazones as novel anticonvulsants--the role of hydrophobic domain” (Bioorg Med Chem Lett, 2007).

Molecules are shown by their SMILES.

The subject of data set [1] is Mus musculus. The experiment in a line: Anticonvulsant activity in Swiss Albino mouse at 30 mg/kg after 0.5 hrs by MES screen test. Type of data set: functional. The essentials:
(§1)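 Swiss albino mice (25–30 g) given 30 mg/kg i.p. Maximal electroshock (MES) seizure test run 0.5 and 4 h after dosing. Activity read out as % of animals protected. Phenytoin at 30 mg/kg i.p. served as standard.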

The test system of data set [2] is Mus musculus. Put plainly: Anticonvulsant activity in swiss Albino mouse at 30 mg/kg after 4 hrs by MES screen test. Type of data set: functional. The procedure, abridged: as §1
Data set [3] deals with Mus musculus. Put plainly: Neurotoxicity in Swiss Albino mouse at 30 mg/kg after 4 hrs by rotarod test. Type of data set: toxicity, organism-based. Further details: dose 30 mg/kg; call rule not given here. As to conditions: in vivo. The procedure, abridged: (§2)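 Swiss albino mice received 30 mg/kg i.p. Motor impairment scored on the rotarod 0.5 and 4 h after dosing. Results given as number of animals showing toxicity over number tested.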

Data set [4] deals with Mus musculus. Put plainly: Neurotoxicity in Swiss Albino mouse at 30 mg/kg after 0.5 hrs by rotarod test. Type of data set: toxicity, organism-based. Further details: dose 30 mg/kg. The settings on record: in vivo. The procedure, abridged:
as §2
(The rotarod test checks motor coordination on a turning rod.)

Data set [5] in a line: Lipophilicity, log P of the compound. Type of data set: physicochemical. The settings on record: octanol/water.

With `O=C(NN=C(c1ccccc1)c1ccccc1)Nc1nc2ccc(Cl)cc2s1`, the Activity in the data set on Mus musculus [1] worked out at 50%; with Mus musculus [2], 33.3%.
Regarding `C/C(=N\NC(=O)Nc1nc2ccc(C)cc2s1)c1ccccc1`, the Activity in the data set on Mus musculus [1] and with Mus musculus [2] was 33.3% throughout.
On to `COc1ccc2nc(NC(=O)N/N=C(\C)c3ccc([N+](=O)[O-])cc3)sc2c1`, for which the Activity result in the data set with Mus musculus [3] was “Not Active”; in the data set on Mus musculus [4], “Not Active”; with Mus musculus [1], 100%; with Mus musculus [2], 100%.
In the case of `Cc1ccc2nc(NC(=O)NN=C(c3ccccc3)c3ccccc3)sc2c1`, the Activity in the data set on Mus musculus [1] and with Mus musculus [2] was 33.3% throughout.
For `COc1ccc(/C(C)=N/NC(=O)Nc2nc3ccc(OC)cc3s2)cc1`, the Activity result in the data set with Mus musculus [3] is listed as “Not Active”; in the data set with Mus musculus [4], “Not Active”; with Mus musculus [1], 83.3%; in the data set on Mus musculus [2] it was 83.3%.
As a reminder, the logP is a log measure of how a compound divides between an organic and an aqueous phase. A higher logP goes with a more lipophilic compound. Turning to `C/C(=N\NC(=O)Nc1nc2ccc(C)cc2s1)c1ccc([N+](=O)[O-])cc1`, the Activity entry is on record as “Not Active” in the data set on Mus musculus [3], “Not Active” in the data set with Mus musculus [4], 100% in the data set with Mus musculus [1] and 100% in the data set on Mus musculus [2]. The same compound gave a logP in data set [5] of 3.22.
In the case of `COc1ccc2nc(NC(=O)NN=C(c3ccccc3)c3ccccc3)sc2c1`, the Activity entry in the data set on Mus musculus [3] is “Not Active”; in the data set with Mus musculus [4], “Not Active”; with Mus musculus [1] it was 100%; in the data set on Mus musculus [2], 100%.
As to `COc1ccc2nc(NC(=O)N/N=C(\C)c3ccccc3)sc2c1`, the Activity result in the data set with Mus musculus [3] is “Not Active”; in the data set on Mus musculus [4] it was “Not Active”; with Mus musculus [1], 83.3%; in the data set with Mus musculus [2], 66.6%.
In the case of `C/C(=N\NC(=O)Nc1nc2ccc(Cl)cc2s1)c1ccccc1`, the Activity result is recorded as “Not Active” in the data set with Mus musculus [3], “Not Active” with Mus musculus [4], 100% in the data set on Mus musculus [1] and 83.3% in the data set on Mus musculus [2]. In data set [5], this compound showed a logP of 3.12.
For `C/C(=N\NC(=O)Nc1nc2ccc(C)cc2s1)c1ccc(O)cc1`, the Activity with Mus musculus [1] and in the data set with Mus musculus [2] was 66.6% in each case.
On to `COc1ccc(/C(C)=N/NC(=O)Nc2nc3ccc(Cl)cc3s2)cc1`, for which the Activity in the data set with Mus musculus [1] and in the data set with Mus musculus [2] was 66.6% throughout.
Consider `COc1ccc2nc(NC(=O)N/N=C(\C)c3ccc(O)cc3)sc2c1`, for which the values for the Activity in the data set with Mus musculus [1] and in the data set with Mus musculus [2] were 66.6% and 50%, respectively.
The like results for `C/C(=N\NC(=O)Nc1nc2ccc(Cl)cc2s1)c1ccc([N+](=O)[O-])cc1` were, in that order, 33.3% and 33.3%.
As to `COc1ccc(/C(C)=N/NC(=O)Nc2nc3ccc(C)cc3s2)cc1`, the Activity entry was “Not Active” in the data set on Mus musculus [3], “Not Active” with Mus musculus [4], 83.3% in the data set on Mus musculus [1] and 83.3% in the data set with Mus musculus [2].
Consider `C/C(=N\NC(=O)Nc1nc2ccc(Cl)cc2s1)c1ccc(O)cc1`, for which the Activity in the data set on Mus musculus [1] and with Mus musculus [2] was 50% in each case.
`O=C1NC(=O)C(c2ccccc2)(c2ccccc2)N1` [PHENYTOIN]: the Activity result in the data set with Mus musculus [3] is “Not Active”; in the data set with Mus musculus [4] it was “Not Active”; with Mus musculus [1], 100%; in the data set with Mus musculus [2] it was 100%.
